Measurements as given in ChEMBL document CHEMBL2331363, “Synthesis of a 2,4,6-trisubstituted 5-cyano-pyrimidine library and evaluation of its immunosuppressive activity in a Mixed Lymphocyte Reaction assay” (Bioorg Med Chem, 2013).
pIC50: −log10 of the molar value.

Tests used:
[1] = Immunosuppressive activity in human RPMI1788 cells cocultured with human PBMC assessed as inhibition of [3H]thymidine incorporation incubated for 6 days prior to [3H]thymidine addition measured after 18 hrs by liquid scintillation counting; type: functional, cell-based; conditions: RPMI-1788
How it was run: (§1)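 Effector PBMCs from heparinized healthy-donor blood were isolated over Lymphoprep and held at 1.2 × 10⁶ cells/mL in RPMI-1640 with 10% heat-inactivated FCS. Mitomycin-treated stimulator cells were at 0.45 × 10⁶ cells/mL. Cells were mixed with diluted compound and cultured at 37 °C, 5% CO₂. (methyl-³H)thymidine was added for the final 18 h, and filter-harvested cpm were counted by scintillation. Compounds were screened at one concentration, then dose-response IC₅₀ was determined. Values are means of two independent experiments.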

[2] = Immunosuppressive activity in human RPMI1788 cells cocultured with human PBMC assessed as inhibition of [3H]thymidine incorporation at 10 uM incubated for 6 days prior to [3H]thymidine addition measured after 18 hrs by liquid scintillation counting; type: functional; conditions: RPMI-1788; how it was run: as §1
[3] = Growth inhibition of human Jurkat T cells at 10 uM after 48 hrs by WST1 assay; type: cell-based
How it was run: (§2)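 Jurkat T cells were seeded at 5.10⁴ cells per well and exposed to serial compound dilutions for 48 h at 37 °C and 5% CO₂. Part of the medium was removed, WST-1 tetrazolium salt was added, and cells were incubated further. Absorbance was read at 450 nm. Results are % cytotoxicity at each concentration, with CC₅₀ calculated.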

[4] = Cytotoxicity against human Jurkat T cells after 48 hrs by WST1 assay; type: cell-based; how it was run: as §2

SMILES | pIC50 [1] | inhibition at 10 µM [2] [%] | inhibition at 48 h, 10 µM [3] [%] | CC50 at 48 h [4] [µM]
CCn1c(SCc2ccccc2)nc(-c2ccc(Cl)cc2)c(C#N)c1=O | < 5.00 | 5 | – | –
N#Cc1c(-c2ccc(Cl)cc2)nc(SCc2ccccc2)nc1N1CCOCC1 | 5.08 | 63 | 5 | > 10
COc1ccc(-c2nc(SCc3ccccc3)nc(NCc3cccs3)c2C#N)cc1 | 5.30 | 65 | 13 | > 10
N#Cc1c(-c2cccc(Cl)c2)nc(Nc2ccc(Cl)cc2)[nH]c1=O | < 5.00 | 14 | – | –
Cc1ccc(Nc2nc(-c3ccc(Cl)cc3)c(C#N)c(=O)[nH]2)cc1 | < 5.00 | 20 | – | –
COc1ccc(-c2nc(SCc3ccccc3)nc(N3CCC(C)CC3)c2C#N)cc1 | < 5.00 | 35 | – | –
N#Cc1c(-c2ccc(Cl)cc2)nc(SCc2ccccc2)nc1N1CCC(C(=O)c2ccccc2)CC1 | 5.01 | 55 | 6 | > 10
Cc1ccc(Nc2nc(-c3ccccc3)c(C#N)c(=O)[nH]2)cc1 | < 5.00 | 11 | – | –
CC(C)Nc1nc(Nc2ccc(Cl)cc2)nc(-c2ccccc2)c1C#N | 5.24 | 72 | – | –
COc1ccc(-c2nc(SCc3ccccc3)nc(N3CCC(C(N)=O)CC3)c2C#N)cc1 | 5.31 | 73 | 12 | > 10
N#Cc1c(-c2ccc(Cl)cc2)nc(SCc2ccccc2)nc1N1CCC(Cc2ccccc2)CC1 | < 5.00 | 17 | – | –
COc1ccc(-c2nc(SCc3ccccc3)nc(N3CCSCC3)c2C#N)cc1 | < 5.00 | 13 | – | –
N#Cc1c(-c2ccc(Cl)cc2)nc(Nc2cccc(F)c2)[nH]c1=O | < 5.00 | 0 | – | –
CCOc1nc(SCc2ccccc2)nc(-c2ccc(Cl)cc2)c1C#N | < 5.00 | 13 | – | –
CCOc1nc(Nc2ccc(Cl)cc2)nc(-c2ccc(Cl)cc2)c1C#N | < 5.00 | 0 | – | –
N#Cc1c(-c2ccccc2)nc(Nc2ccc(Cl)cc2)nc1N1CCCCC1 | 5.21 | 70 | 9 | > 10
N#Cc1c(NC2CCCCC2)nc(Nc2ccc(Cl)cc2)nc1-c1ccc(Cl)cc1 | < 5.00 | 1 | – | –
CCOc1nc(SCc2ccccc2)nc(-c2cccc(Cl)c2)c1C#N | < 5.00 | 10 | – | –
Cc1ccc(Nc2nc(-c3ccc(Cl)cc3)c(C#N)c(N3CCCCC3)n2)cc1 | < 5.00 | 0 | – | –

SMILES | pIC50 [1] | inhibition at 10 µM [2] [%] | inhibition at 48 h, 10 µM [3] [%] | CC50 at 48 h [4] [µM]
N#Cc1c(-c2ccccc2)nc(Nc2ccc(Cl)cc2)[nH]c1=O | < 5.00 | 0 | – | –
COc1ccc(-c2nc(SCc3ccccc3)nc(N3CCC(c4ccccc4)CC3)c2C#N)cc1 | < 5.00 | 31 | – | –
COc1ccc(-c2nc(SCc3ccccc3)nc(NCc3ccccc3)c2C#N)cc1 | 5.60 | 73 | 5 | > 10
N#Cc1c(-c2ccc(Cl)cc2)nc(Nc2ccc(Cl)cc2)nc1N1CCOCC1 | < 5.00 | 45 | – | –
CCOc1nc(SCc2ccccc2)nc(-c2ccc(OC)cc2)c1C#N | < 5.00 | 46 | – | –
CCn1c(SCc2ccccc2)nc(-c2ccc(OC)cc2)c(C#N)c1=O | < 5.00 | 12 | – | –
CCCCSc1nc(-c2ccc(OC)cc2)c(C#N)c(N2CCOCC2)n1 | 5.64 | 67 | 13 | > 10
CCOc1nc(Nc2ccc(Cl)cc2)nc(-c2ccccc2)c1C#N | < 5.00 | 38 | – | –
N#Cc1c(-c2ccc(Cl)cc2)nc(Nc2ccc(Cl)cc2)[nH]c1=O | < 5.00 | 18 | – | –
N#Cc1c(OCc2ccccc2)nc(SCc2ccccc2)nc1-c1ccc(Cl)cc1 | < 5.00 | 22 | – | –
COc1nc(Nc2ccc(Cl)cc2)nc(-c2ccc(Cl)cc2)c1C#N | < 5.00 | 0 | – | –
N#Cc1c(-c2ccc(Cl)cc2)nc(SCc2ccccc2)nc1N1CCC(C(N)=O)CC1 | 5.19 | 57 | 19 | > 10
COc1nc(SCc2ccccc2)nc(-c2ccc(Cl)cc2)c1C#N | < 5.00 | 10 | – | –
COc1ccc(-c2nc(SCc3ccccc3)nc(N3CCC(Cc4ccccc4)CC3)c2C#N)cc1 | < 5.00 | 31 | – | –
N#Cc1c(-c2ccc(Cl)cc2)nc(SCc2ccccc2)n(Cc2ccccc2)c1=O | < 5.00 | 14 | – | –
Cc1ccc(Nc2nc(-c3ccccc3)c(C#N)c(N3CCCCC3)n2)cc1 | 5.37 | 88 | 10 | > 10
CC(C)Nc1nc(Nc2ccc(Cl)cc2)nc(-c2ccc(Cl)cc2)c1C#N | < 5.00 | 0 | – | –
N#Cc1c(OCc2ccccc2)nc(Nc2ccc(Cl)cc2)nc1-c1ccc(Cl)cc1 | < 5.00 | 26 | – | –
COc1ccc(-c2nc(SCCc3ccccc3)nc(N3CCOCC3)c2C#N)cc1 | 5.41 | 62 | 9 | > 10

SMILES | pIC50 [1] | inhibition at 10 µM [2] [%] | inhibition at 48 h, 10 µM [3] [%] | CC50 at 48 h [4] [µM]
N#Cc1c(-c2cccc(Cl)c2)nc(SCc2ccccc2)nc1N1CCOCC1 | 5.26 | 80 | 15 | > 10
Cn1c(SCc2ccccc2)nc(-c2cccc(Cl)c2)c(C#N)c1=O | < 5.00 | 7 | – | –
COc1ccc(-c2nc(SC)nc(N3CCOCC3)c2C#N)cc1 | 5.31 | 80 | 6 | > 10
CCc1cccc(Nc2nc(-c3ccc(Cl)cc3)c(C#N)c(=O)[nH]2)c1 | < 5.00 | 33 | – | –
N#Cc1c(NC2CCCCC2)nc(SCc2ccccc2)nc1-c1ccc(Cl)cc1 | 5.19 | 56 | 0 | > 10
CCCOc1nc(Nc2ccc(Cl)cc2)nc(-c2ccccc2)c1C#N | < 5.00 | 44 | – | –
C=CCSc1nc(-c2ccc(OC)cc2)c(C#N)c(N2CCOCC2)n1 | 5.47 | 82 | 5 | > 10
COc1ccc(-c2nc(SCc3ccccc3)n(C)c(=O)c2C#N)cc1 | < 5.00 | 5 | – | –
CCCCCCSc1nc(-c2ccc(OC)cc2)c(C#N)c(N2CCOCC2)n1 | 5.28 | 69 | 13 | > 10
COc1ccc(-c2nc(SCc3ccccc3)nc(N3CCC(C(=O)c4ccccc4)CC3)c2C#N)cc1 | 5.68 | 63 | 2 | > 10
CCCn1c(SCc2ccccc2)nc(-c2cccc(Cl)c2)c(C#N)c1=O | < 5.00 | 9 | – | –
N#Cc1c(-c2ccc(Cl)cc2)nc(Nc2ccc(Cl)cc2)nc1N1CCCCC1 | < 5.00 | 15 | – | –
N#Cc1c(-c2ccc(Cl)cc2)nc(SCc2ccccc2)nc1N1CCCC(C(N)=O)C1 (stereo unspecified) | < 5.00 | 64 | – | –
COc1ccc(-c2nc(SCc3ccccc3)nc(NCCc3ccccc3)c2C#N)cc1 | < 5.00 | 11 | – | –
CC(C)Nc1nc(SCc2ccccc2)nc(-c2ccc(Cl)cc2)c1C#N | < 5.00 | 48 | – | –
COc1ccc(-c2nc(SCc3ccc(Br)cc3)nc(N3CCOCC3)c2C#N)cc1 | < 5.00 | 36 | – | –
Cn1c(SCc2ccccc2)nc(-c2ccc(Cl)cc2)c(C#N)c1=O | < 5.00 | 0 | – | –
N#Cc1c(-c2ccc(Cl)cc2)nc(Nc2ccccc2)[nH]c1=O | < 5.00 | 8 | – | –
COc1ccc(-c2nc(Nc3ccc(Cl)cc3)[nH]c(=O)c2C#N)cc1 | < 5.00 | 0 | – | –
